Source: ChEMBL document CHEMBL1208685, “Synthesis, antiproliferative activity and inhibition of tubulin polymerization by anthracenone-based oxime derivatives” (Eur J Med Chem, 2010)
pIC50: −log10 of the molar value.

Experiments:
K562 = test: Cell growth inhibition of human K562 cells after 48 hrs; assay type: functional, cell-based; settings: K562, 48 h
Method in brief: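 K562 human chronic myelogenous leukemia cells cultured in Quantum 263 medium with streptomycin and penicillin G at 37 °C, 5% CO2. Seeded at 2 × 10⁵ cells/mL, exposed 48 h to compounds in DMSO/methanol 1:1 (vehicle 0.5%). Cells counted in Neubauer chamber and expressed as % of untreated control. Triplicate wells, three experiments. IC50 by nonlinear regression.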

Tubulin (Sus scrofa) = test: Inhibition of tubulin polymerization using porcine brain microtubule protein

Row | SMILES | pIC50 (K562) | pIC50 (Tubulin (Sus scrofa))
1 | O=C1c2ccccc2C(=NO)c2ccccc21 | 5.52 | –
2 | COc1cccc2c1C(=O)c1c(OC)cccc1C2=NO | 6.05 | –
3 | O=C1c2cccc(Cl)c2/C(=N/O)c2cccc(Cl)c21 | 5.80 | –
4 | O=C1c2cccc(Cl)c2/C(=N\O)c2cccc(Cl)c21 | 5.80 | –
5 | O=C1c2c(Cl)cccc2C(=NO)c2cccc(Cl)c21 | < 5.05 | –
6 | COc1ccc(C(=O)ON=C2c3ccccc3C(=O)c3ccccc32)cc1 | 5.52 | < 5.00
7 | COc1cc(C(=O)ON=C2c3ccccc3C(=O)c3ccccc32)cc(OC)c1OC | < 4.92 | –
8 | COc1ccc(C(=O)O/N=C2\c3cccc(Cl)c3C(=O)c3cccc(Cl)c32)cc1 | 4.92 | < 5.00
9 | COc1cc(C(=O)O/N=C2\c3cccc(Cl)c3C(=O)c3cccc(Cl)c32)cc(OC)c1OC | < 4.85 | –
10 | COc1ccc(C(=O)ON=C2c3cccc(Cl)c3C(=O)c3c(Cl)cccc32)cc1 | < 4.92 | –
11 | COc1ccc(C(=O)ON=C2c3ccccc3C(=O)c3ccccc32)cc1O | 5.70 | –
12 | COc1cc(C(=O)ON=C2c3ccccc3C(=O)c3ccccc32)ccc1O | 5.52 | –
13 | COc1ccc(S(=O)(=O)ON=C2c3ccccc3C(=O)c3ccccc32)cc1 | 5.52 | < 5.00
14 | COc1ccc(S(=O)(=O)O/N=C2\c3cccc(Cl)c3C(=O)c3cccc(Cl)c32)cc1 | < 4.92 | –
15 | O=C1c2ccccc2C(=NOCc2ccccc2)c2ccccc21 | 5.15 | –
16 | COc1ccc(CON=C2c3ccccc3C(=O)c3ccccc32)cc1 | 6.43 | 5.98
17 | COc1cc(CON=C2c3ccccc3C(=O)c3ccccc32)cc(OC)c1OC | < 4.92 | –
18 | COc1ccc(CON=C2c3ccccc3C(=O)c3ccccc32)cc1O | 6.96 | 5.84
19 | O=C1c2ccccc2C(=NOCc2ccc(Cl)cc2)c2ccccc21 | 5.00 | –
20 | O=C1c2ccccc2C(=NOCc2ccc([N+](=O)[O-])cc2)c2ccccc21 | < 4.96 | –
21 | COc1ccc(CO/N=C2\c3cccc(Cl)c3C(=O)c3cccc(Cl)c32)cc1 | < 4.92 | < 5.00
22 | COc1cc(CO/N=C2\c3cccc(Cl)c3C(=O)c3cccc(Cl)c32)cc(OC)c1OC | < 4.85 | –
23 | COc1ccc(CON=C2c3cccc(Cl)c3C(=O)c3c(Cl)cccc32)cc1 | < 4.92 | –
24 | COc1ccc(CON=C2c3cccc(OC)c3C(=O)c3c(OC)cccc32)cc1 | 5.47 | < 5.00
25 | COc1ccc(CON=C2c3cccc(OC)c3C(=O)c3c(OC)cccc32)cc1O | 5.62 | < 5.00
